Measured values from different studies.

| SMILES | cell line | assay | setting | measurement | value |
| --- | --- | --- | --- | --- | --- |
| COc1cc(/C=C/c2cc(/C=C/c3cccnc3)[nH]n2)ccc1O | CHO-K1 | cell growth or viability, SRB | 72 h | IC50 | 13.6 µM |
| Cc1cc(Nc2ccc(C(=O)N/N=C/c3ccc(C)s3)cc2)c2cccc(O)c2n1 | SMMC-7721 | cell growth or viability, MTT | 20 µM | inhibition | 25.1% |
| Cc1ccc2nc(-c3cc(Br)ccc3O)[nH]c2c1 | human Rhabdomyosarcoma cell | cell growth or viability, MTT | 48 h | IC50 | 10.4 µM |
| CCn1cc(-c2cccc(C(F)(F)F)c2)c2sc(C(=N)NC3CCS(=O)(=O)CC3)cc2c1=O | HL-60 | cell growth or viability | 7 days | EC50 | 433 nM |
| CN(C)c1ccc(-c2nc3ccccc3[nH]2)cc1 | human Rhabdomyosarcoma cell | cell growth or viability, MTT | 48 h | IC50 | 50.5 µM |
| COc1ccc(-c2ccc(-c3ccc(C(=N)N)nc3)s2)cc1 | M14 | cell growth or viability, SRB |  | GI50 | 1.8 µM |
| COc1cc(/C=C/c2cc(/C=C/c3ccncc3)[nH]n2)ccc1O | CHO-K1 | cell growth or viability, MTT | 72 h | IC50 | 32.2 µM |
| Clc1ccc(-c2nc3ccccc3[nH]2)c(Cl)c1 | human Rhabdomyosarcoma cell | cell growth or viability, MTT | 48 h | IC50 | 35 µM |
| Cc1cc(Nc2ccc(C(=O)N/N=C/c3ccncc3)cc2)c2cccc(O)c2n1 | SMMC-7721 | cell growth or viability, MTT | 20 µM | inhibition | 17.1% |
| Cc1cc(Nc2ncc(Cl)c(Nc3ccccc3S(=O)(=O)C(C)C)n2)c(OC(C)C)cc1C1CCNCC1 | NCI-H3122 | cell growth or viability, MTT | 0.08 µg/mL, 72 h | inhibition | 64.2% |
| C/C(=N\O)c1ccc(-c2ccc(F)cc2)c(Cl)c1O | NCI-H1299 | cell growth or viability, MTT | 30 µM, 48 h | viability | 69% |
| Cc1cccc(/C=N/NC(=O)c2ccc(Nc3cc(C)nc4c(O)cccc34)cc2)n1 | SMMC-7721 | cell growth or viability, MTT | 20 µM | inhibition | 19.9% |
| COc1cc(/C=C/C(=O)/C=C(O)/C=C/c2ccnc3ccccc23)ccc1O | CHO-K1 | cell growth or viability, SRB | 72 h | IC50 | 19.3 µM |
| C/C(=N\O)c1ccc(-c2ccc(OC(F)(F)F)cc2)c(Cl)c1O | NCI-H1299 | cell growth or viability, MTT | 30 µM, 48 h | viability | 106% |
| O=C(/C=C(O)/C=C/c1cccnc1)/C=C/c1c[nH]c2ccccc12 | CHO-K1 | cell growth or viability, MTT | 72 h | IC50 | 9.2 µM |
| FC(F)(F)SCCOc1ccc(Oc2ccccc2)cc1 | Vero | cell growth or viability | 72 h | CC50 | > 20 µM |
| Cc1ccc2nc(-c3ccc(Cl)c(Cl)c3)n(Cc3ccccc3)c2c1 | human Rhabdomyosarcoma cell | cell growth or viability, MTT |  | IC50 | 78.9 µM |
| O=C1CCC(N2C(=O)c3ccc(NS(=O)(=O)c4ccccc4OC(F)(F)F)cc3C2=O)C(=O)N1 (stereo not shown) | MHHCALL4 | cell growth or viability, ATP luminescence |  | EC50 | 0.0425 nM |
| N[C@@H]1CCCN(c2c(/C=C3\SC(=O)NC3=O)cccc2-c2ccccc2)C1 | U-266 | cell growth or viability, thymidine uptake |  | GI50 | 4.27 µM |
| Cc1ccc2nc(-c3ccc4c(c3)OCO4)[nH]c2c1 | human Rhabdomyosarcoma cell | cell growth or viability, MTT | 48 h | IC50 | > 100 µM |
| Cc1cc(Nc2ccc(C(=O)N/N=C/c3cccc(Oc4ccccc4)c3)cc2)c2cccc(O)c2n1 | SMMC-7721 | cell growth or viability, MTT | 20 µM | inhibition | 37.6% |
| Cc1ccc(NC(=O)NCc2ccc3c(c2)CN(C2CCC(=O)NC2=O)C3=O)cc1Cl (stereo not shown) | MHHCALL4 | cell growth or viability, ATP luminescence |  | EC50 | 0.0019 nM |

| SMILES | cell line | assay | setting | measurement | value |
| --- | --- | --- | --- | --- | --- |
| c1ccc2c(-c3nc4ccccc4[nH]3)c3ccccc3cc2c1 | human Rhabdomyosarcoma cell | cell growth or viability, MTT | 48 h | IC50 | 7.66 µM |
| CC(=O)c1cccc(N=Nc2c(C(=O)O)cc(O)c(O)c2O)c1 | RAW264.7 | IL-6 release, inhibitor, ELISA | 10 µM, LPS-stimulated | inhibition | 43% |
| N#C[Se]CC1Cc2ccc(Oc3ccccc3)cc2O1 (racemic) | Vero | cell growth or viability | 72 h | CC50 | > 20 µM |
| C/C(=N\O)c1ccc(-c2ccc(O)c(C)c2)c(Cl)c1O | NCI-H1299 | cell growth or viability, MTT | 30 µM, 48 h | viability | 62% |
| O=C(/C=C(O)/C=C/c1ccc[nH]1)/C=C/c1c[nH]c2ccccc12 | CHO-K1 | cell growth or viability, SRB | 72 h | IC50 | 9.64 µM |
| C/C(=N\O)c1ccc(-c2ccc(C#N)cc2)c(Cl)c1O | NCI-H1299 | cell growth or viability, MTT | 30 µM, 48 h | viability | 75% |
| Cc1cc(Nc2ccc(C(=O)N/N=C/c3cccs3)cc2)c2cccc(O)c2n1 | SMMC-7721 | cell growth or viability, MTT | 20 µM | inhibition | 40.7% |
| Clc1ccc(-c2nc3ccccc3[nH]2)cc1Cl | human Rhabdomyosarcoma cell | cell growth or viability, MTT | 48 h | IC50 | 10.4 µM |
| COc1cc(Nc2nccc(-c3cnn4nc(OC)ccc34)n2)cc(C(F)(F)F)c1 | NCI-H1437 | cell growth or viability, ATP luminescence |  | IC50 | 0.75 µM |
| C/C(=N\O)c1ccc(-c2ccc(C(F)(F)F)cc2)c(Cl)c1O | NCI-H1299 | cell growth or viability, MTT | 30 µM, 48 h | viability | 89% |
| Cn1nnc2c(C(N)=O)ncn2c1=O | MKN-45 | cell growth or viability |  | EC50 | 491000 nM |
| COc1cc(/C=C/C(=O)/C=C(O)/C=C/c2cccnc2)ccc1O | CHO-K1 | cell growth or viability, MTT | 72 h | IC50 | 21.4 µM |
| C[C@@H](Oc1cc(-c2cnn(C3CCNCC3)c2)cnc1N)c1c(Cl)ccc(F)c1Cl | NCI-H3122 | cell growth or viability, MTT | 0.2 µg/mL, 72 h | inhibition | 52.9% |
| COc1ccc(/C=N/NC(=O)c2ccc(Nc3cc(C)nc4c(O)cccc34)cc2)cc1O | SMMC-7721 | cell growth or viability, MTT | 20 µM | inhibition | 30.3% |
| C=CC(=O)N1CCC[C@@H](n2nc(-c3ccc(Oc4ccccc4)cc3)c3c(N)ncnc32)C1 | BCWM1 | cell growth or viability | 48 h | GI50 | 0.57 µM |
| Cc1cc(Nc2ccc(C(=O)N/N=C/c3ccc(N(C)C)cc3)cc2)c2cccc(O)c2n1 | SMMC-7721 | cell growth or viability, MTT | 20 µM | inhibition | 33.6% |
| C=C(F)C(=O)N1CCN(c2nc(OC[C@@H]3CCCN3C)nc3c2CCN(c2cccc4cccc(Cl)c24)C3)C[C@@H]1CC#N | NCI-H1437 | cell growth or viability, resazurin | 72 h | GI50 | 3.68 µM |
| FC(F)(F)[Se]CCOc1cccc(Oc2ccccc2)c1 | Vero | cell growth or viability | 72 h | CC50 | > 20 µM |
| COc1ccc(-c2nc3ccc(C)cc3[nH]2)cc1O | human Rhabdomyosarcoma cell | cell growth or viability, MTT | 48 h | IC50 | 48.7 µM |
| C=CC(=O)N1CCN(c2nc(=O)n(-c3c(C)ccnc3C(C)C)c3nc(-c4c(O)cccc4F)c(F)cc23)[C@@H](C)C1 | NCI-H1437 | cell growth or viability, resazurin | 72 h | GI50 | > 10 µM |
| Cc1cc(Nc2ccc(C(=O)N/N=C/c3nc4ccccc4[nH]3)cc2)c2cccc(O)c2n1 | SMMC-7721 | cell growth or viability, MTT | 20 µM | inhibition | 28.3% |
